Test results published in ChEMBL document CHEMBL4007473, “Discovery of Potent and Orally Bioavailable GPR40 Full Agonists Bearing Thiophen-2-ylpropanoic Acid Scaffold” (J Med Chem, 2017).
Activity calls are given as the source filed them. No cut-off for these calls is given here.

Experiments:
[1] = target: T1, Free fatty acid receptor 1 (Homo sapiens, UniProt O14842); assay: Agonist activity at human GPR40 expressed in CHO cells assessed as increase in intracellular Ca2+ flux by Fluo 4-AM dye based assay; type: functional, cell-based
[2] = target: T1, Free fatty acid receptor 1; assay: Agonist activity at human GPR40 expressed in CHO cells assessed as increase in intracellular Ca2+ flux at 10 uM by Fluo 4-AM dye based assay; type: functional, cell-based
Procedure, shortened: (§1)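 CHO cells stably expressing hGPR40 or hGPR120, seeded and incubated overnight at 37 ℃, 5% CO2. Loaded 90 min with Fluo 4-AM (3 μM) and probenecid (2.5 mM) in HBSS/0.1% BSA, washed, equilibrated 10 min. Ca2+ read as change in 585/525 ratio before and after compound addition; EC50 and Emax fitted from curves, Emax relative to reference agonist 4; mean ± SD, three independent experiments.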

[3] = target: T1, Free fatty acid receptor 1; assay: Agonist activity at human GPR40 expressed in CHO cells assessed as increase in intracellular Ca2+ flux at 20 uM by Fluo 4-AM dye based assay; type: functional, cell-based; procedure, shortened: as §1
[4] = target: Free fatty acid receptor 1 (Mus musculus) (UniProt Q76JU9); assay: Agonist activity at GPR40 in mouse MIN6 cells assessed as increase in 25 mM glucose-stimulated insulin secretion at 10 uM after 1 hr by ELISA; type: cell-based
Procedure, shortened: (§2)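 MIN6 cells pre-incubated 2 h at 37 ℃ in KRBH buffer with 0.1% BSA, then stimulated 1 h at 37 ℃ with 2 mM or 25 mM glucose, alone or with test agents. Insulin secreted into supernatant quantified by ELISA; mean ± SD of four independent experiments, compared with DMSO.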

[5] = target: T2, Free fatty acid receptor 4 (Homo sapiens, UniProt Q5NUL3); assay: Agonist activity at human GPR120 expressed in CHO cells assessed as increase in intracellular Ca2+ flux by Fluo 4-AM dye based assay; type: functional, cell-based; procedure, shortened: as §1
T2 sequence (Q5NUL3 whole entry): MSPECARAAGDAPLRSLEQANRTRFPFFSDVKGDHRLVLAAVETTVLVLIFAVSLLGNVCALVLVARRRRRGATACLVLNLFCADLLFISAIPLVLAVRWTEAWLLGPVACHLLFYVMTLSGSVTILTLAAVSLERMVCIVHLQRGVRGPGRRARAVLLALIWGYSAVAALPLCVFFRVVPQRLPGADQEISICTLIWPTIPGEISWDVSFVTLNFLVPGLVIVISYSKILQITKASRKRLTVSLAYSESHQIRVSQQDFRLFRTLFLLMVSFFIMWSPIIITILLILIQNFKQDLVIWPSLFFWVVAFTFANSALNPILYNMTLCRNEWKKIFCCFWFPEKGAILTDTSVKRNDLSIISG

[6] = target: T3, Peroxisome proliferator-activated receptor gamma (Homo sapiens, UniProt P37231); assay: Agonist activity at PPARgamma (unknown origin) expressed in HEK293T cells by luciferase reporter gene assay; type: cell-based
T3 sequence (P37231 whole entry): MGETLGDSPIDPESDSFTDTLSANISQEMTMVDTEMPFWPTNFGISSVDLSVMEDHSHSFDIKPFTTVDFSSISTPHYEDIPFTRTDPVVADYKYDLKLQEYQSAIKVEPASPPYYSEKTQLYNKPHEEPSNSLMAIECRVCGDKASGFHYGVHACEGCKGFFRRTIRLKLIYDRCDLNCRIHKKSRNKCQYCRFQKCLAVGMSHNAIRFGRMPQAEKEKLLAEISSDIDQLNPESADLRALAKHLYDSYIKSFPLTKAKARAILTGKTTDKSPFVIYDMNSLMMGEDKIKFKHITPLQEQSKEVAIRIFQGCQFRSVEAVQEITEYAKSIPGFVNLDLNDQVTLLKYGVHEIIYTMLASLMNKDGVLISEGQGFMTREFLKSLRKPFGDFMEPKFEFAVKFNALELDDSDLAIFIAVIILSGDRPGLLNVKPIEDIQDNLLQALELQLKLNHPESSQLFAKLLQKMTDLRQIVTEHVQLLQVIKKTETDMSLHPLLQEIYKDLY

[7] = target: T1, Free fatty acid receptor 1; assay: Agonist activity at human GPR40 expressed in CHO cells assessed as increase in intracellular Ca2+ flux by Fluo 4-AM dye based assay relative to 3-(4-((2',6'-dimethylbiphenyl-3-yl)methoxy)phenyl)propanoic acid; type: functional, cell-based; procedure, shortened: as §1
[8] = target: T1, Free fatty acid receptor 1; assay: Agonist activity at human GPR40 expressed in HEK293T cells transfected with 5 ug of GPR40 expression plasmid assessed as increase in intracellular Ca2+ flux by Fluo 4-AM dye based assay; type: functional, cell-based; details: HEK-293T
Procedure, shortened: (§3)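 Plasmid titration: HEK293T cells transiently transfected with 5 μg or 0.05 μg hGPR40 expression plasmid, plated on poly-D-lysine and held 24 h. Loaded with Fluo 4-AM (3 μM) and probenecid (2.5 mM) in HBSS/0.1% BSA for 90 min, washed, equilibrated 10 min. Ca2+ response measured as change in 585/525 ratio after compound addition; mean ± SD of three experiments.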

[9] = Inhibition of hepatobiliary transporter in Sprague-Dawley rat sandwich-cultured rat hepatocytes assessed as decrease in d8-TCA by measuring biliary excretion index at 1 to 25 uM incubated for 15 mins followed by d8-TCA addition measured after 15 mins by LC-MS/MS analysis; type: ADME; details: 0.25 h
Procedure, shortened: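 Sandwich-cultured hepatocytes from male SD rats exposed to compound 15 min in standard HBSS. Cells rinsed and pre-incubated 15 min at 37 ℃ in standard or Ca2+-free HBSS, then incubated 15 min with compound plus 1 µM d8-TCA. Washed with ice-cold PBS; cellular d8-TCA measured by LC-MS/MS. BEI = (A_HBSS – A_Ca-free)/A_HBSS × 100%.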

[10] = target: T1, Free fatty acid receptor 1; assay: Agonist activity at human GPR40 expressed in HEK293T cells transfected with 0.05 ug of GPR40 expression plasmid assessed as increase in intracellular Ca2+ flux by Fluo 4-AM dye based assay; type: functional, cell-based; details: HEK-293T; procedure, shortened: as §3
Mus musculus = assay: Antidiabetic activity in ICR mouse assessed as decrease in blood glucose AUC at 10 mg/kg, po administered 30 mins prior to glucose challenge measured 120 mins post dose by OGTT; type: functional, organism-based
Procedure, shortened: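 Six-week-old male ICR mice fasted 16 h, n = 10 per group, dosed orally in 0.5% methylcellulose/20% PEG400 (10 or 20 mg/kg). Oral glucose load 2.5 g/kg by gavage 30 min later. Tail-vein glucose read at -30, 0, 30, 60, 90 and 120 min; AUC0-120 min computed and compared with vehicle.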

[11] = target: Free fatty acid receptor 1 (Mus musculus) (UniProt Q76JU9); assay: Agonist activity at GPR40 in mouse MIN6 cells assessed as increase in 25 mM glucose-stimulated insulin secretion at 300 nM after 1 hr by ELISA; type: cell-based; procedure, shortened: as §2

Free fatty acid receptor 1 (Mus musculus), sequence (Q76JU9 whole entry): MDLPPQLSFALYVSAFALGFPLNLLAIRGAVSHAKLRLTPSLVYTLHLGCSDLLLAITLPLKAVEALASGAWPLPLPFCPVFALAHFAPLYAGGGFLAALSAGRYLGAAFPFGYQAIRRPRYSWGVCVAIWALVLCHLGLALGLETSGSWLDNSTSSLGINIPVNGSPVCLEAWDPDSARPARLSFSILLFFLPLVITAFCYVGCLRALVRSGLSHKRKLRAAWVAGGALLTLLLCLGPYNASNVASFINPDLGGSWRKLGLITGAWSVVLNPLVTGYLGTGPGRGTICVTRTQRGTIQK
T1 sequence (O14842 whole entry): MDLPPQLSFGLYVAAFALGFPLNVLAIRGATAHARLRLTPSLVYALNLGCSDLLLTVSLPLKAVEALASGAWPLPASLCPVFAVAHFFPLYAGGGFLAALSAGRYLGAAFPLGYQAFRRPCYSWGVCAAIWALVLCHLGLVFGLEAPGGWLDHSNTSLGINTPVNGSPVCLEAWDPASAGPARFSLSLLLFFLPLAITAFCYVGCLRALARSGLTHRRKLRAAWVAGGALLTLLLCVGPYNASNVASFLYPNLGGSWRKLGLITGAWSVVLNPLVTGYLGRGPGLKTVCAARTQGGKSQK

`CC#CC(CC(=O)O)c1ccc(OCc2cccc(-c3c(C)cc(OCCCS(C)(=O)=O)cc3C)c2)s1` (racemic) gave an EC50 [1] of 240 nM.

In the case of `CCCC(CC(=O)O)c1ccc(OCc2cccc(-c3c(C)cccc3C)c2)s1` (racemic), the Activity [2] is reported as “inactive”.

Compound `Cc1cccc(C)c1-c1cccc(COc2ccc(C(C#N)CC(=O)O)s2)c1` (racemic) has an EC50 [1] of 110 nM.

For `CC#CC(CC(=O)O)c1ccc(OCc2cccc(-c3c(C)cc(OC4CCN(C)CC4)cc3C)c2)s1` (racemic), the Activity [2] was “inactive”.

In the case of `Cc1cccc(C)c1-c1ccc(COc2ccc(CCC(=O)O)s2)cc1`, the Activity [3] is reported as “inactive”.

With `Cc1cccc(C)c1-c1cccc(COc2ccc(C(C)CC(=O)O)s2)c1` (racemic) the Activity [2] was “inactive”.

In the case of `Cc1cccc(C)c1-c1cccc(COc2ccc(CCC(=O)O)s2)c1`, the Activity [4] is reported as “inactive”, the EC50 [5] is reported as over 10000 nM and the EC50 [6] is reported as over 10000 nM. The Emax [7] was 140% and the EC50 [1] was 32 nM.

In the case of `Cc1cc(OCCCS(C)(=O)=O)cc(C)c1-c1cccc(COc2ccc3c(c2)OC[C@H]3CC(=O)O)c1`, the Activity [8] is reported as “Active”, the Activity [9] is reported as “Not Active” and the Activity [4] is reported as “Active”. The Activity [10] was “inactive”, the Activity (Mus musculus) was “Active” and the Activity [11] was “Active”.

For `O=C(O)CCc1ccc(OCc2cccc(-c3ccc(C(F)(F)F)cc3)c2)s1`, the Activity [2] was “inactive”.

Work on `CCOC(CC(=O)O)c1ccc(OCc2cccc(-c3c(C)cccc3C)c2)s1` (racemic) yielded an EC50 [1] of 57 nM.

For `O=C(O)CCc1ccc(OCc2cccc(-c3ccccc3C(F)(F)F)c2)s1`, the EC50 [1] was 2710 nM.

With `CC/C=C\C/C=C\C/C=C\C/C=C\C/C=C\C/C=C\CCC(=O)O` the Activity [8] was “Active” and the Activity [10] was “Active”.

For `O=C(O)CCc1ccc(OCc2cccc(-c3cc(Cl)nc(Cl)c3)c2)s1`, the Activity [2] was “inactive”.

Work on `Cc1cccc(C)c1-c1cccc(OCn2cc(CCC(=O)O)nn2)c1` yielded an Emax [7] of 95.6% and an EC50 [1] of 32200 nM.

With `Cc1cccc(C)c1-c1cccc(COc2cc3sc(C(=O)O)cc3s2)c1` the Activity [3] was “inactive”.

With `CC#CC(CC(=O)O)c1ccc(OCc2cccc(-c3c(C)cccc3C)c2)s1` (racemic) the EC50 [1] was 210 nM.

In the case of `Cc1cccc(C)c1-c1cccc(COc2ccc(C(CC(=O)O)c3c[nH]nn3)s2)c1` (racemic), the Activity [2] is reported as “inactive”.

Work on `Cc1cccc(C)c1-c1cccc(OCc2ccc(CCC(=O)O)s2)c1` yielded an Emax [7] of 136% and an EC50 [1] of 2420 nM.

In the case of `O=C(O)CCc1ccc(OCc2cccc(-c3ccncc3Cl)c2)s1`, the EC50 [1] is reported as 2010 nM.

With `COC(CC(=O)O)c1ccc(OCc2cccc(-c3c(C)cccc3C)c2)s1` (racemic) the EC50 [1] was 210 nM.

In the case of `N#CCc1ccccc1C#Cc1ccc(CCC(=O)O)s1`, the EC50 [1] is reported as 640 nM.

For `Cc1cccc(C)c1-c1cccc(COc2ccc(C(CC(=O)O)C3CC3)s2)c1` (racemic), the EC50 [1] was 3920 nM.

With `Cc1cccc(C)c1-c1cccc(COc2cc3sc(CCC(=O)O)cc3s2)c1` the Activity [3] was “inactive”.

In the case of `N#Cc1ccccc1-c1cccc(COc2ccc(CCC(=O)O)s2)c1`, the Activity [2] is reported as “inactive”.

In the case of `CCC(CC(=O)O)c1ccc(OCc2cccc(-c3c(C)cccc3C)c2)s1` (racemic), the Activity [2] is reported as “inactive”.

For `NC(=O)c1ccccc1-c1cccc(COc2ccc(CCC(=O)O)s2)c1`, the Activity [2] was “inactive”.

With `CC#C[C@H](CC(=O)O)c1ccc(OCc2cccc(-c3c(C)cc(OCCCS(C)(=O)=O)cc3C)c2)s1` the EC50 [1] was 410 nM.

For `CC#CC(CC(=O)O)c1ccc(OCc2ccc(CN3CCC4(C=Cc5ccccc54)CC3)cc2)s1` (centres undefined), the Activity [3] was “inactive”.

Compound `Cc1cccc(C)c1-c1cccc(COc2ccc(CCC(=O)O)cc2)c1` has an Emax [7] of 100% and an EC50 [1] of 8 nM.

Work on `Cc1cccc(C)c1-c1cccc(COc2ccc(CC3SC(=O)NC3=O)s2)c1` (centres undefined) yielded an EC50 [1] of 82 nM.

For `Cc1cccc(C)c1-c1cccc(COc2ccc([C@H](CC(=O)O)c3ccon3)s2)c1`, the Activity [2] was “inactive”.

Work on `Cc1cccc(C)c1-c1cccc(COc2cn(CCC(=O)O)nn2)c1` yielded an Emax [7] of 97.9% and an EC50 [1] of 14800 nM.

`CCO[C@@H](CC(=O)O)c1ccc(OCc2cccc(-c3c(C)cccc3C)c2)s1` showed an EC50 [1] of 40100 nM.

For `COc1ccccc1-c1cccc(COc2ccc(CCC(=O)O)s2)c1`, the Activity [2] was “inactive”.

For `CC#CC(CC(=O)O)c1ccc(OCc2cccc(-c3c(C)cc(OCC4(C)COC4)cc3C)c2)s1` (racemic), the EC50 [1] was 450 nM.

`Cc1cccc(C)c1-c1cccc(OCc2cn(CCC(=O)O)nn2)c1` gave an Emax [7] of 79.9% and an EC50 [1] of 14700 nM.

For `CCO[C@H](CC(=O)O)c1ccc(OCc2cccc(-c3c(C)cccc3C)c2)s1`, the Activity [4] was “inactive”, the EC50 [5] was over 10000 nM and the EC50 [6] was over 10000 nM. The Emax [7] was 147% and the EC50 [1] was 50 nM.

In the case of `Cc1cccc(C)c1-c1cccc(COc2csc(CCC(=O)O)c2)c1`, the Emax [7] is reported as 135% and the EC50 [1] is reported as 2320 nM.

`COc1ccc(F)c(-c2cccc(COc3ccc(CCC(=O)O)s3)c2)c1` showed an EC50 [1] of 580 nM.
